In ChEMBL document CHEMBL1131197, “5'-substituted adenosine analogs as new high-affinity partial agonists for the adenosine A1 receptor” (J Med Chem, 1998):

Legend:
[1] = biological target: T1, Adenosine receptor A1 (Rattus norvegicus) (UniProt P25099); experiment: Intrinsic activity for maximum stimulation of [35S]GTP-gamma-S, binding to adenosine A1 receptor in rat brain membranes; format: functional, cell membranes
T1 sequence (whole entry): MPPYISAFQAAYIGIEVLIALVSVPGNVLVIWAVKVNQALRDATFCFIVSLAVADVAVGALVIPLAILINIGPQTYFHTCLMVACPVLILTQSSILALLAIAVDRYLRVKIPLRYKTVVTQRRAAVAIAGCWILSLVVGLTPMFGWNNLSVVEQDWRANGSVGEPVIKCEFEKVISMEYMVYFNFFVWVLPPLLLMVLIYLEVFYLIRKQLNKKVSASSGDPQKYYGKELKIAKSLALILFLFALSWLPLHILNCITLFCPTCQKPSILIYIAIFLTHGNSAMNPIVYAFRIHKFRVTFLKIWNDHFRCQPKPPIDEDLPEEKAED
Outline: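 Rat brain membranes incubated with the agonist and [35S]GTPγS; nonspecific binding defined with 10 μM unlabelled GTPγS. Read-out is the maximal level of G protein activation by [35S]GTPγS binding, given ± SEM, with EC50 derived from the stimulation curves; n = 3-9.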

Adenosine receptor A1 [2] = biological target: T2, Adenosine receptor A1 (Rattus norvegicus, UniProt P25099); experiment: Effective concentration for [35S]GTP-gamma-S, binding to adenosine A1 receptor in rat brain membranes; format: functional, cell membranes
T2 sequence (P25099 whole entry): T1 sequence (whole entry)
Outline: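 Stimulation of [35S]GTPγS binding in rat brain membranes (same preparation as binding); nonspecific binding defined with 10 µM unlabeled GTPγS.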

Adenosine receptor A1 [3] = biological target: T2, Adenosine receptor A1; experiment: Binding affinity against adenosine A1 receptor using [3H]DPCPX in rat cortical membranes in the absence of GTP; format: cell membranes
Outline: (§1)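 Rat cortical membranes, pre-incubated with 2 units/mL ADA at 37 °C before storage; protein by BCA. Nonspecific binding defined with 10 µM R-PIA. Line 1 run without GTP, line 2 with 1 mM GTP. Ki values are means of three independent experiments in duplicate unless otherwise noted.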

Adenosine receptor A1 [4] = biological target: T2, Adenosine receptor A1; experiment: Binding affinity against adenosine A1 receptor using [3H]DPCPX in rat cortical membranes in the presence of GTP.; format: cell membranes; outline: as §1
Adenosine receptor A2a = Adenosine receptor A2a (Rattus norvegicus, UniProt P30543); experiment: Binding affinity against Adenosine A2A receptor using [3H]-CGS- 21680 as the radioligand in rat striatal membranes; format: cell membranes, Striatum, Membrane
Sequence of Adenosine receptor A2a (P30543 whole entry): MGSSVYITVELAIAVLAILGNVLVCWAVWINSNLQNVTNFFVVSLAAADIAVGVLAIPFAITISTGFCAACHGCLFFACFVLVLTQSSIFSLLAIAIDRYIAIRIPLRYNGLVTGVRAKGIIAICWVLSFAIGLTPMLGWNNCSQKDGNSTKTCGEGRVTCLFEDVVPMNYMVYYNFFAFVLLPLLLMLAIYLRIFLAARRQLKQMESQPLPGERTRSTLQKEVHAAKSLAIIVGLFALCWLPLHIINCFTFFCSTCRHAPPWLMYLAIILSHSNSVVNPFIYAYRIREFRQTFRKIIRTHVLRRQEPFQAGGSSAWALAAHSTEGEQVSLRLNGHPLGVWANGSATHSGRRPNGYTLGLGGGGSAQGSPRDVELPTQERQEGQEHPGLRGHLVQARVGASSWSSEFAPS

Structure (SMILES) | Activity [1] | EC50 (Adenosine receptor A1 [2]) | Ki (Adenosine receptor A1 [3]) | Ki (Adenosine receptor A1 [4]) | Ki (Adenosine receptor A2a)
OC[C@H]1O[C@@H](n2cnc3c(NC4CCCC4)ncnc32)[C@H](O)[C@@H]1O | 100% | – | – | – | –
CNC[C@H]1O[C@@H](n2cnc3c(NC4CCCC4)ncnc32)[C@H](O)[C@@H]1O | 96.4% | 1330 nM | 440 nM | 2600 nM | 45500 nM
CCCNC[C@H]1O[C@@H](n2cnc3c(NC4CCCC4)ncnc32)[C@H](O)[C@@H]1O | 73% | 13900 nM | 4640 nM | 14300 nM | 14500 nM
C[Se]C[C@H]1O[C@@H](n2cnc3c(NC4CCCC4)ncnc32)[C@H](O)[C@@H]1O | 50.3% | 225 nM | 76 nM | 166 nM | 11300 nM
O[C@@H]1[C@H](O)[C@@H](CCl)O[C@H]1n1cnc2c(NC3CCCC3)ncnc21 | 88% | 26 nM | 9.5 nM | 61.5 nM | 8750 nM
CCNC[C@H]1O[C@@H](n2cnc3c(NC4CCCC4)ncnc32)[C@H](O)[C@@H]1O | – | – | 2410 nM | 8560 nM | 42500 nM

Second part, the molecule after the results:

Activity [1] | EC50 (Adenosine receptor A1 [2]) | Ki (Adenosine receptor A1 [3]) | Ki (Adenosine receptor A1 [4]) | Ki (Adenosine receptor A2a) | Structure (SMILES)
84.1% | 384 nM | 76 nM | 222 nM | 18800 nM | CCCSC[C@H]1O[C@@H](n2cnc3c(NC4CCCC4)ncnc32)[C@H](O)[C@@H]1O
65.6% | 127 nM | 45 nM | 130 nM | 19000 nM | CCSC[C@H]1O[C@@H](n2cnc3c(NC4CCCC4)ncnc32)[C@H](O)[C@@H]1O
85.3% | 189 nM | 41 nM | 149 nM | 10300 nM | CC(C)CSC[C@H]1O[C@@H](n2cnc3c(NC4CCCC4)ncnc32)[C@H](O)[C@@H]1O
40.2% | 99 nM | 59 nM | 199 nM | 13500 nM | CSC[C@H]1O[C@@H](n2cnc3c(NC4CCCC4)ncnc32)[C@H](O)[C@@H]1O
